Hits are enriched below; roughly 1.9% of the tested compounds scored in any of these assays.
Tb hexokinase: Trypanosoma brucei hexokinase 1 inhibitors, primary screen, biochemical, G6PDH-coupled NADH absorbance, MLSCN library; recombinant TbHK1, G6PDH-coupled NADH A340; inhibition, % at 10 µM; actives 0.11% (n = 220,000);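 active means inhibition of 50% or more in the single-dose primary screen; inactive means inhibition below 50%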
bCat nuc transl: modulators of beta-catenin nuclear translocation, primary screen, imaging, HeLa cells, immunofluorescence, high-content. nuclear translocation activity, % at 5 µM. actives 0.3% (n = 190,000);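 active means nuclear translocation activity above 50% at 5 µM, with a well cell count of 50 or more; inconclusive means wells under 50 cells across six images, flagged as toxic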;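 further: per-cell ratio of nuclear to cytoplasmic median beta-catenin stain intensity; plate controls were DMSO negative control for no effect and GSK-3 inhibitor IX positive control for full effect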
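Test system: human HeLa cell line; Doses: 5 µM primary, 0.02–20 µM confirmation; Incubation: 24 h compound exposure, 37°C; Detection: beta-catenin immunofluorescence imaging with DAPI; Read-out: beta-catenin nuclear/cytoplasmic ratio, % activation.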
MT stabilize HCS: microtubule stabilizers in HeLa cells, primary screen, imaging, high-content imaging; % tubulin-high responders, % at 10 µM; HeLa tubulin immunostaining HCS, 24 h; share of cells brighter than vehicle mean+2SD; actives 0.83% (n = 200,000);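 active means plate Z-score above 3 for both tubulin-high and condensed-nucleus cell shares, with cell loss under 80%, at 10 µM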;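 further: anti alpha tubulin signal scored within the nucleus-defined area of each cell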
Ins promoter up: insulin promoter activators in MIN6 cells, imaging, high-content screening, mouse beta cells. actives 0.3% (n = 190,000). z-score at 5 µM. MIN6 insulin promoter-GFP reporter; hits give high values;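 active means z-score above 3 at 5 µM with at least 500 cells counted in the well; inconclusive means wells under 500 cells, flagged as cytotoxic or low count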
Autophagy HCS: autophagy modulators in MEF cells, primary screen, imaging, high-content, MEF GFP-LC3. MEF GFP-LC3 puncta imaging; test concentration mostly 10 µM. calls only at 10 µM (by protocol). actives 0.98% (n = 190,000). AID 463193, 2010;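 active means percentage of spot-positive cells more than 3 SD above its plate mean, without a fluorescence outlier flag or 80% toxicity; inconclusive means no clear call, values can overlap the other calls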;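 further: spot-positive cell cutoff set from DMSO-treated cells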
The depositor's hits bear a star; i = inactive; ? = inconclusive; . = no result given; + = active, no number.

SMILES	Tb hexokinase	bCat nuc transl	MT stabilize HCS	Ins promoter up	Autophagy HCS
CCN(CC)CCOC(=O)c1ccc(NC(=O)c2ccc(Cl)c(S(=O)(=O)N3CCCCCC3)c2)cc1	5	5	25*	-1	i
Cc1nnc2sc(SCC(=O)Nc3ccc(Cl)cc3)nn2c1=O	-14	0	2	0.31	i
O=c1[nH]c(N2CCN(c3ccccc3)CC2)nc2c1CCCC2	0	.	2	0.22	i
Nc1ccc(C(=O)n2c3ccccc3c3ccccc32)cc1	1	.	45*	.	i
Cc1nn2c(NCCN(C)C)c3c(nc2c1-c1ccccc1)CCCC3	-22	2	.	-0.66	.
COc1cc(C(=O)Nc2ccccc2C2COC(=O)C2=N)cc(OC)c1OC (configuration not stated)	3	-3	5	-0.08	+
CCOC(=O)c1[nH]c2c(c1C)C(=O)CC(c1ccc(OCC)c(OC)c1)C2 (configuration not stated)	-10	-1	2	1.4	i
CCCOc1ccccc1C1CC(=O)NC2=C1C(=O)CCC2 (configuration not stated)	4	97*	55	-1.1	i
CC(=O)Nc1ccccc1C(=O)C(=O)Nc1cccc(Br)c1	-12	0	3	0.35	i
CCOC(=O)CSc1cccc2cccnc12	-4	-3	4	0.3	+
Cc1ccc(C(=O)Nc2ncc(Cc3ccccc3)s2)o1	4	2	2	-0.19	i
COc1ccc(NS(=O)(=O)c2cc(NC(=O)c3ccc(F)cc3)ccc2OC)cc1	1	1	3	-0.04	i
Cc1ccc(NC2(c3nnnn3-c3c(C)cccc3C)CCCCC2)cc1	17	2	2	-0.43	+
CC(OC(=O)C1=NNC(=O)CC1)C(=O)Nc1ncc(Cl)cc1Cl (configuration not stated)	-2	-3	2	0.06	i
O=C(Nc1cc(Cl)ccc1N1CCOCC1)c1cccnc1Cl	4	0	.	0.34	.
CCOc1ccccc1NC(=O)c1cc(C(=O)c2cc(Br)ccc2O)coc1=N	-9	.	12*	0.82	i
CCNS(=O)(=O)c1ccc(CCC(=O)NCc2ccc(C)cc2)cc1	-6	-1	5	-0.28	+
O=C(CCS(=O)(=O)c1ccc(Br)cc1)N1CCN(c2ccccc2Cl)CC1	4	-3	3	-1.6	i
Nc1c(C(=O)NCc2ccccc2)c2nc3ccccc3nc2n1CCCN1CCOCC1	-15	6	4	-1.6	+
Fc1cccc(F)c1-n1c(CN2CCCCC2)csc1=S	-5	-2	16*	-1.2	i
O=C(Cc1c(O)c2ccccc2[nH]c1=O)NCc1cccc(F)c1	2	1	3	-0.28	i
CCOC(=O)CC(=O)N/N=C/c1c(N)n(C)c(=O)n(C)c1=O	-3	2	3	.	i
COc1ccccc1NC(=O)Cn1nc(-c2ccncc2)nc1SCC(=O)NC1CCCC1	2	-1	11*	1.5	i
CCN(CC)c1ccc(NC(=O)c2cc(OC)cc(OC)c2)c(C)c1	-1	.	11	-2.6	i
Fc1ccc(NC(=S)Nc2ccc(Cl)cc2Cl)cc1	0	-2	2	0.37	i
SMILES	Tb hexokinase	bCat nuc transl	MT stabilize HCS	Ins promoter up	Autophagy HCS
CN1CN(C)C(c2ccncc2)=C1c1ccncc1	-3	-1	.	.	.
O=C(CCS(=O)(=O)c1cccs1)N1CCCC1	4	1	2	-0.56	i
COc1ccc2[nH]c3c(N4CCN(Cc5ccc6c(c5)OCO6)CC4)ncnc3c2c1	-16	4	21*	-5.2	i
O=C1c2cccc3c(N4CCCCC4)ccc(c23)C(=O)N1c1ccccn1	-7	-1	4	0.23	i
Cc1noc(C)c1CSc1nc2ccccc2c(=O)n1-c1ccc(Cl)cc1	2	.	40*	0.09	i
O=C(CSc1nnnn1-c1ccc2c(c1)OCO2)NCc1ccccc1	5	.	42*	.	i
FC(F)(F)c1cccc(CN2CCC(c3cc(-c4cccs4)n[nH]3)CC2)c1	5	0	29*	-1.1	i
CCOc1ccc(-c2c(C#N)c(N)nc3sc(C(=O)c4ccccc4)c(N)c23)cc1	-20	0	.	9.1*	.
N#CC(C(=O)NCc1ccccc1)c1nc2ccccc2nc1N1CCCC1 (configuration not stated)	-4	-1	3	1.7	+
COc1ccc(/C=N/n2c(SC)nnc2-c2ccccc2)cc1C	-5	2	27*	-0.12	i
COc1ccc(C(=O)N2CCn3c2nc2ccccc23)cc1	2	0	2	0.08	i
COc1ccc(NC(=O)CN2CCC(C)CC2)c([N+](=O)[O-])c1	-3	0	4	-0.4	i
Cc1cc(SCC(=O)NC(=O)c2cccn2C)nc2ccccc12	-15	0	.	0.04	.
CC(=O)Nc1ccc2c(c1)nc1n2CCSC1	-4	.	1	.	i
CCOC(=O)c1c2ccc(OCC(=O)N/N=C/c3ccccc3C(F)(F)F)cc2n2ccccc12	-10	-7	33*	1	i
Cc1cccc(OCCNc2nc3c(c(=O)n(C)c(=O)n3C)n2C)c1	-5	-1	4	4.2*	i
CCOC(=O)c1[nH]c2c(c1C)C(=O)CC(c1ccc(F)cc1)C2 (configuration not stated)	-7	76*	9	0.09	i
COc1cc(C(=O)N/N=C/c2sccc2C)cc(OC)c1OC	-49	85*	12*	-0.87	+
O=c1n(Cc2ccccc2Cl)nc2n1-c1ccccc1SC2	-4	1	.	-0.06	.
N#C/C(=C\c1cn(Cc2ccc(F)cc2)c2ccccc12)C(=O)NCc1ccco1	-3	7	3	-0.49	+
CC(C)(C)C(=O)Nc1ccc(-c2csnn2)cc1	-7	0	.	-0.02	.
CC(C)(C)NC(=O)CSCc1ccc(Br)cc1	-3	0	3	-0.61	i
CCOc1ccc(-n2c(C)c(C(C)=O)c(C(C)=O)c2C)cc1	2	2	4	.	+
C=CCOC(=O)C1=C(C)NC(SCC(=O)Nc2ccc(C)c(Cl)c2)=C(C#N)C1c1ccco1 (configuration not stated)	14	-8	9	0.25	+
Cc1ccc(-n2c(O)c(C=Nc3ccc4c(c3)OCO4)c3ccccc3c2=O)cc1C	-7	1	5	-2	+
COc1ccc(N=c2oc3c(OC)cccc3cc2C(=O)NCc2ccco2)c(OC)c1	-22	0	7	-3.3	+
N#C/C(=C/c1ccccc1)c1nn(CCO)c(N)c1C#N	-26	-1	1	0.47	i
